pIC50: −log10 of the molar value. Activity calls are given as the source filed them. The calls are words filed in the database; no cut-off is given here.

The test system of test [1] is Candida albicans. The test is described as follows: Inhibition of Candida albicans CaCdr1p-mediated drug efflux overexpressed in Saccharomyces cerevisiae assessed as nile red accumulation after 30 mins by flow cytometry. The essentials:
(§1)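 Host is S. cerevisiae AD1-8u− deleted for its own multidrug transporters, carrying the C. albicans transporter ORF integrated at the PDR5 locus (AD-CDR1 or AD-MDR1). Cells are grown in YEPD at 30 °C from OD600 0.1 to 0.25, then resuspended as a 5% suspension in YEPD diluted 1:2 with water. NR is 7 μM final with inhibitor at 70 μM, 30 min at 30 °C. Read-out is flow cytometry of 10 000 cells. Three independent experiments.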

For test [2], the system named is Saccharomyces cerevisiae. Description: Toxicity against Saccharomyces cerevisiae AD1-8u(-). The class given is organism-based. The essentials:
(§2)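 Yeast cells (10^4) seeded with inhibitor 0.15−80 μM or none, grown 48 h at 30 °C in YEPD; optical density measured. Growth without inhibitor set as 100%, and the concentration giving 50% growth taken as IC50. Means ± SD of three independent experiments, duplicate samples.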

The test system of test [3] is Saccharomyces cerevisiae. The test is described as follows: Toxicity against Saccharomyces cerevisiae AD1-8u(-) overexpressing CaCdr1p. The class given is organism-based. Summed up: as §2
Test [4] deals with Saccharomyces cerevisiae. Description: Toxicity against Saccharomyces cerevisiae AD1-8u(-) overexpressing CaMdr1p. Type of test: organism-based. Summed up:
as §2

In test [5] the test system is Saccharomyces cerevisiae. The test is described as follows: Resistance index, ratio of IC50 for Saccharomyces cerevisiae AD1-8u(-) overexpressing CaCdr1p to IC50 for Saccharomyces cerevisiae AD1-8u(-). Type of test: functional. The essentials:
(§3)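 RI computed as the IC50 for the AD-CDR1 or AD-MDR1 strain divided by that for control strain AD1-8u−. Each IC50 comes from optical density after 48 h growth at 30 °C of 10^4 cells with inhibitor at 0.15−80 μM, 50% growth versus untreated. Means ± SD of three independent experiments.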

Test [6] concerns Saccharomyces cerevisiae. Description: Resistance index, ratio of IC50 for Saccharomyces cerevisiae AD1-8u(-) overexpressing CaMdr1p to IC50 for Saccharomyces cerevisiae AD1-8u(-). Type of test: functional. Summed up: as §3
In test [7] the test system is Saccharomyces cerevisiae. Description: Growth inhibition of Saccharomyces cerevisiae AD1-8u(-) assessed as FIC of fluconazole by checkerboard method. The class given is functional. The essentials: (§4)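 Checkerboard per CLSI: yeast cells (10^4) in 96-well format with fluconazole 0.15−800 μM crossed with inhibitor 0.15−80 μM, grown 48 h at 30 °C in YEPD; growth read by optical density. FIC for FLC = IC50 of FLC in combination/IC50 alone; FIC for inhibitor likewise; FICI from both. Means ± SD of three independent experiments.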

Test [8] relates to Saccharomyces cerevisiae. The test is described as follows: Growth inhibition of Saccharomyces cerevisiae AD1-8u(-) overexpressing CaCdr1p assessed as FIC of fluconazole by checkerboard method. The class given is functional. The essentials:
as §4

The subject of test [9] is Saccharomyces cerevisiae. Description: Growth inhibition of Saccharomyces cerevisiae AD1-8u(-) overexpressing CaMdr1p assessed as FIC of fluconazole by checkerboard method. Type of test: functional. The essentials: as §4
Test [10] relates to Saccharomyces cerevisiae. The test is described as follows: Growth inhibition of Saccharomyces cerevisiae AD1-8u(-) assessed as FIC of compound by checkerboard method. Type of test: functional. Summed up: as §4
In test [11] the test system is Saccharomyces cerevisiae. The test is described as follows: Growth inhibition of Saccharomyces cerevisiae AD1-8u(-) overexpressing CaCdr1p assessed as FIC of compound by checkerboard method. Type of test: functional. Summed up: as §4
The test system of test [12] is Saccharomyces cerevisiae. The test is described as follows: Growth inhibition of Saccharomyces cerevisiae AD1-8u(-) overexpressing CaMdr1p assessed as FIC of compound by checkerboard method. Type of test: functional. The essentials:
as §4

The test system of test [13] is Saccharomyces cerevisiae. The test is described as follows: Growth inhibition of Saccharomyces cerevisiae AD1-8u(-) assessed as FIC index by checkerboard method. Type of test: functional. Summed up: as §4
Test [14] relates to Saccharomyces cerevisiae. The test is described as follows: Growth inhibition of Saccharomyces cerevisiae AD1-8u(-) overexpressing CaCdr1p assessed as FIC index by checkerboard method. Type of test: functional. Summed up: as §4
In test [15] the test system is Saccharomyces cerevisiae. Description: Growth inhibition of Saccharomyces cerevisiae AD1-8u(-) overexpressing CaMdr1p assessed as FIC index by checkerboard method. Type of test: functional. The essentials:
as §4

Test [16] relates to Candida albicans. Description: Inhibition of Candida albicans CaMdr1p-mediated drug efflux overexpressed in Saccharomyces cerevisiae assessed as nile red accumulation after 30 mins by flow cytometry. The essentials:
as §1

Consider `CC(=O)O[C@@H]1[C@H](C)/C=C/C(C)(C)C(=O)C[C@@H](OC(=O)c2ccccc2)/C(C)=C/[C@H]2[C@@H](OC(=O)c3ccccc3)[C@H](C)C[C@]12OC(C)=O`, for which the inhibition (in general, the relative decrease from the control value, in per cent) with Candida albicans [1] was “inactive”.

As for `C=C1CC(OC(C)=O)C(=O)C(C)(C)/C=C/[C@H](C)[C@@H](OC(C)=O)[C@@]2(OC(C)=O)C[C@@H](C)[C@H](OC(=O)c3ccccc3)[C@@H]2[C@H]1OC(C)=O` (some centres not stated), the inhibition result in the test with Candida albicans [1] was “Active”. The results for the pIC50 in the test with Saccharomyces cerevisiae [2], in the test with Saccharomyces cerevisiae [3] and with Saccharomyces cerevisiae [4] were 5.64, 4.50 and 4.60, respectively. For the same molecule, the results for the “Ratio IC50” value in the test on Saccharomyces cerevisiae [5] and with Saccharomyces cerevisiae [6] were 13.8 and 10.9, respectively. Besides, the FIC50 in the test on Saccharomyces cerevisiae [7] came to 1.2; in the test on Saccharomyces cerevisiae [8] it was 0.04; with Saccharomyces cerevisiae [9], 1; with Saccharomyces cerevisiae [10], 0.07; in the test with Saccharomyces cerevisiae [11], 0.02; with Saccharomyces cerevisiae [12], 0.02. For the same molecule, the “fractional inhibitory concentration index (FICI)” value was determined as 1.27 in the test with Saccharomyces cerevisiae [13], 0.06 with Saccharomyces cerevisiae [14] and 1.02 with Saccharomyces cerevisiae [15].

Regarding `CC(=O)O[C@@H]1[C@@H](O)[C@@H](OC(C)=O)/C(C)=C/[C@H]2[C@@H](OC(=O)c3ccccc3)[C@H](C)C[C@]2(OC(C)=O)[C@H](OC(C)=O)[C@@H](C)/C=C/C1(C)C`, the inhibition result with Candida albicans [1] is “Active”. Moreover, the pIC50 (usually −log10 of the IC50, conventionally taken in molar units) was 5.64 in the test on Saccharomyces cerevisiae [2], 5.43 with Saccharomyces cerevisiae [3] and 5.46 in the test with Saccharomyces cerevisiae [4]. Besides, the figures for the “Ratio IC50” value with Saccharomyces cerevisiae [5] and in the test on Saccharomyces cerevisiae [6] were 1.6 and 1.5, respectively. In addition, the FIC50 in the test on Saccharomyces cerevisiae [7] is recorded as 1.2; in the test with Saccharomyces cerevisiae [8], 0.08; in the test on Saccharomyces cerevisiae [9] it was 1; in the test on Saccharomyces cerevisiae [10], 0.07; in the test with Saccharomyces cerevisiae [11], 0.34; with Saccharomyces cerevisiae [12] it was 0.36. The figures for the “fractional inhibitory concentration index (FICI)” value in the test with Saccharomyces cerevisiae [13], in the test with Saccharomyces cerevisiae [14] and in the test with Saccharomyces cerevisiae [15] were 1.27, 0.42 and 1.36, respectively.

`CC(=O)O[C@@H]1[C@@H](OC(C)=O)C(C)(C)/C=C/[C@H](C)C(=O)[C@@]2(OC(C)=O)C[C@@H](C)[C@H](OC(=O)c3ccccc3)/C2=C/[C@](C)(O)[C@@H]1OC(C)=O`: in the test on Candida albicans [1], the inhibition was 88%. Also, the inhibition result with Candida albicans [16] was “Active”. Besides, the values for the pIC50 in the test with Saccharomyces cerevisiae [2], with Saccharomyces cerevisiae [3] and in the test on Saccharomyces cerevisiae [4] were 5.64, 4.57 and 4.55, respectively. Besides, the “Ratio IC50” value in the test with Saccharomyces cerevisiae [5] is on record as 11.6; in the test on Saccharomyces cerevisiae [6], 12.3. Further, the FIC50 in the test on Saccharomyces cerevisiae [7] worked out at 1.2; with Saccharomyces cerevisiae [8] it was 0.02; with Saccharomyces cerevisiae [9], 0.5; in the test with Saccharomyces cerevisiae [10] it was 0.07; in the test with Saccharomyces cerevisiae [11] it was 0.01; with Saccharomyces cerevisiae [12] it was 0.02. The “fractional inhibitory concentration index (FICI)” value is listed as 1.27 in the test with Saccharomyces cerevisiae [13], 0.03 in the test on Saccharomyces cerevisiae [14] and 0.52 in the test with Saccharomyces cerevisiae [15].

With `CC(=O)O[C@@H]1[C@@H](OC(C)=O)C(C)(C)/C=C/[C@H](C)[C@@H](OC(C)=O)[C@@]2(OC(C)=O)C[C@@H](C)[C@H](OC(=O)c3ccccc3)/C2=C\[C@](C)(O)[C@@H]1O`, the inhibition result in the test with Candida albicans [1] is “inactive”.

Take `C=C1[C@H](OC(C)=O)[C@@H](OC(C)=O)[C@@H](OC(C)=O)C(C)(C)/C=C/[C@H](C)C(=O)[C@@]2(OC(C)=O)C[C@H](C)[C@H](OC(C)=O)[C@@H]2[C@H]1OC(=O)c1ccccc1`: the inhibition result in the test with Candida albicans [1] is “inactive”.

Regarding `C=C1CCC(=O)C(C)(C)/C=C/[C@H](C)C(=O)[C@@]2(OC(C)=O)C[C@H](C)[C@H](OC(=O)c3ccccc3)[C@@H]2[C@H]1OC(C)=O`, the inhibition entry with Candida albicans [1] and in the test on Candida albicans [16] was “Active” each time.

Consider `C=C1[C@H](OC(=O)c2ccccc2)[C@H]2[C@@H](OC(C)=O)[C@@H](C)C[C@]2(OC(C)=O)C(=O)[C@@H](C)/C=C/C(C)(C)C(=O)[C@H](OC(C)=O)[C@H]1OC(C)=O`, for which the inhibition result in the test on Candida albicans [1] was “inactive”.

The values above are taken from ChEMBL document CHEMBL3352033, “Jatrophanes from Euphorbia squamosa as potent inhibitors of Candida albicans multidrug transporters” (J Nat Prod, 2014).
